Calls of active or inactive are those of the source. The calls are words filed in the database; no cut-off is given here.
Key:
[1] = Inhibition of cytosolic phospholipase A2alpha
Blood [2] = experiment: Inhibition of TXB2 production in human whole blood at 0.15 uM; assay type: functional
Method in brief: (§1)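 Human whole blood stimulated with calcium ionophore A23187 at 30 µM. Several arachidonic acid metabolites (LTB4, PGE2, PGF2α, TXB2) and PAF production were quantified.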

[3] = Plasma concentration in adjuvant-induced arthritis Lewis rat model at 50 mg/kg, po after 16 hrs; assay type: ADME, organism-based; design: dose 50 mg/kg, route oral
[4] = Plasma concentration in adjuvant-induced arthritis Lewis rat model at 5 mg/kg, po after 16 hrs; assay type: ADME, organism-based; design: dose 5 mg/kg, route oral
Blood [5] = experiment: Inhibition of PGE2 production in human whole blood at 0.15 uM; assay type: functional; method in brief: as §1
[6] = biological target: Prostaglandin G/H synthase 2, cyclooxygenase-2 (Homo sapiens) (UniProt P35354); experiment: Inhibition of COX2-dependent PGE2 production in IL1B stimulated human A549 cells at 1 uM in presence of arachidonic acid
Chain of Prostaglandin G/H synthase 2, cyclooxygenase-2 (Homo sapiens) (P35354 whole entry, looked up): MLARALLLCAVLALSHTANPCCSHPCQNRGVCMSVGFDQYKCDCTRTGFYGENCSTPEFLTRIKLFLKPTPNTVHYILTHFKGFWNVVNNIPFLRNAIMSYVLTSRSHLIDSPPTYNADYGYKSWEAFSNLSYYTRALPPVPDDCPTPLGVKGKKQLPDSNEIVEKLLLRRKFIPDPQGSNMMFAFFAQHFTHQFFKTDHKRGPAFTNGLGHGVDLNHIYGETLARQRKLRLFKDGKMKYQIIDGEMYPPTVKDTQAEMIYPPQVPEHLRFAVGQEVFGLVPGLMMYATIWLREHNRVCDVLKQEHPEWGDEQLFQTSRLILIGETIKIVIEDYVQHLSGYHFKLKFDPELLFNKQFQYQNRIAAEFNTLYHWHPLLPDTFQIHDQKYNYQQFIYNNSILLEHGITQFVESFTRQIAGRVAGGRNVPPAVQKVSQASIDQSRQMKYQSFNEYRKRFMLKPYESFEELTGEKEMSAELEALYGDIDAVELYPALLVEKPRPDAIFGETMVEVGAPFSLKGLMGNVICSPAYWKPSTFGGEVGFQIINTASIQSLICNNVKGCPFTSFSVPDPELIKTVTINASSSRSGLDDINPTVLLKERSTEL

[7] = Plasma concentration in adjuvant-induced arthritis Lewis rat model at 25 mg/kg, po after 16 hrs; assay type: ADME, organism-based; design: dose 25 mg/kg, route oral
[8] = Plasma concentration in adjuvant-induced arthritis Lewis rat model at 5 mg/kg, po after 4 hrs; assay type: ADME, organism-based; design: dose 5 mg/kg, route oral
Rattus norvegicus [9] = experiment: Reduction in synovitis damage in Freund's adjuvant-induced arthritis Lewis rat model at 25 mg/kg, po for 11 days; assay type: functional, organism-based; design: dose 25 mg/kg
Method in brief: (§2)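 Arthritis was induced in Lewis rats by intradermal complete Freund's adjuvant at the base of the tail. Oral treatment began on day 8, when mean clinical joint scores were 12, and continued for 11 days. Tarsal joints were taken at necropsy and lesions were scored histologically in blinded fashion.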

[10] = Plasma concentration in collagen-induced arthritis mouse model at 100 mg/kg, po twice daily after 3 hrs; assay type: ADME, organism-based; design: dose 100 mg/kg, route oral
Ovis aries [11] = experiment: Effect on late asthmatic response in Ascaris Suum antigen-induced reversible airway bronchoconstriction sheep model assessed as reduction in lung resistance at 10 mg/kg, po bid administered 2 hrs before antigen challenge measured 5 to 8 hrs after challenge; assay type: functional; design: scale not given: the % may be the effect or the level left
MC9 [12] = experiment: Inhibition of PGF2apha production in arachidonic acid-stimulated mouse MC9 cells; assay type: functional, cell-based
[13] = biological target: T1, Cytosolic phospholipase A2 gamma (Homo sapiens) (UniProt Q9UP65); experiment: Inhibition of cytosolic phospholipase A2gamma at 0.5 uM
T1 sequence (whole entry): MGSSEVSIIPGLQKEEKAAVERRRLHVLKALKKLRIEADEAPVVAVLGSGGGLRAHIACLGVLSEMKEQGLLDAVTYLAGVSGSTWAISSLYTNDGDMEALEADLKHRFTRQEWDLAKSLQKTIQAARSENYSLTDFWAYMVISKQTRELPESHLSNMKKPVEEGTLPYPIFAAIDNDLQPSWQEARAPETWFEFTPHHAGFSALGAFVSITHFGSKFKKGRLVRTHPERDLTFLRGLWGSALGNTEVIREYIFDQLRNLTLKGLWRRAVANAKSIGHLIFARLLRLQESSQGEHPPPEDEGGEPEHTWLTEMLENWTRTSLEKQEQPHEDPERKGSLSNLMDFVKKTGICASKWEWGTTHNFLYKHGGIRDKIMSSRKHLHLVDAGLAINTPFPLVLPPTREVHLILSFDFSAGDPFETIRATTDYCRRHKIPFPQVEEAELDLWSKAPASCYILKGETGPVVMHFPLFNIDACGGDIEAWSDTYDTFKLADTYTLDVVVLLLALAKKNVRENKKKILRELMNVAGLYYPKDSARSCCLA
Method in brief: (§3)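 Isolated enzyme activity on PAPC (1-palmitoyl-2-arachidonoyl-sn-glycero-3-phosphocholine) liposome substrate.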

Rattus norvegicus [14] = experiment: Reduction in cartilage damage in Freund's adjuvant-induced arthritis Lewis rat model at 5 mg/kg, po for 11 days; assay type: functional, organism-based; design: dose 5 mg/kg; method in brief: as §2
Rattus norvegicus [15] = experiment: Reduction in synovitis damage in Freund's adjuvant-induced arthritis Lewis rat model at 50 mg/kg, po for 11 days; assay type: functional, organism-based; design: dose 50 mg/kg; method in brief: as §2
Rattus norvegicus [16] = experiment: Reduction in synovitis damage in Freund's adjuvant-induced arthritis Lewis rat model at 5 mg/kg, po for 11 days; assay type: functional, organism-based; design: dose 5 mg/kg; method in brief: as §2
Ovis aries [17] = experiment: Inhibition of acute hyperresponsiveness in Ascaris Suum antigen-induced reversible airway bronchoconstriction sheep model assessed as reduction in lung resistance at 10 mg/kg, po bid administered and measured after 16 hrs
[18] = Inhibition of secreted phospholipase A2 at 0.5 uM
Method in brief: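 Type II secreted PLA2 activity measured with PAPE (1-palmitoyl-2-arachidonoyl-sn-glycero-3-phosphoethanolamine) liposomes as substrate.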

[19] = Inhibition of cytosolic phospholipase A2alpha by GLU micelle assay
Method in brief: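 Micellar assay with 7-hydroxycoumarinyl-γ-linolenate (GLU) substrate, presenting inhibitor and substrate to the enzyme in high-lipid micelles. Each run gives the mean of duplicate assays, and values come from at least two runs.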

Rattus norvegicus [20] = experiment: Inhibition of carrageenan-induced paw edema in po dosed Sprague-Dawley rat administered 2 hrs before carrageenan challenge; assay type: functional
[21] = Plasma concentration in adjuvant-induced arthritis Lewis rat model at 25 mg/kg, po after 4 hrs; assay type: ADME, organism-based; design: dose 25 mg/kg, route oral
[22] = Plasma concentration in adjuvant-induced arthritis Lewis rat model at 50 mg/kg, po after 4 hrs; assay type: ADME, organism-based; design: dose 50 mg/kg, route oral
[23] = Oral bioavailability in rat; assay type: ADME, organism-based; conditions: in vivo
Rattus norvegicus [24] = experiment: Reduction in cartilage damage in Freund's adjuvant-induced arthritis Lewis rat model at 50 mg/kg, po for 11 days; assay type: functional, organism-based; design: dose 50 mg/kg; method in brief: as §2
Blood [25] = experiment: Inhibition of LTB4 production in human whole blood at 0.15 uM; assay type: functional; method in brief: as §1
Rattus norvegicus [26] = experiment: Inhibition of PGE2 production in carrageenan-stimulated orally dosed rat air pouch model after 6 hrs; assay type: functional; conditions: po
Method in brief: (§4)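 Carrageenan was injected into a preformed air pouch 2 h after oral drug. Pouch contents were removed 6 h later and PGE2 was quantified.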

MC9 [27] = experiment: Inhibition of LTB4 production in mouse MC9 cells; assay type: functional, cell-based
Blood [28] = experiment: Inhibition of PGF2alpha production in human whole blood at 0.15 uM; assay type: functional; method in brief: as §1
[29] = Inhibition of cytosolic phospholipase A2alpha at 0.020 uM; method in brief: as §3
[30] = biological target: T2, Cytosolic phospholipase A2 beta (Homo sapiens) (UniProt P0C869); experiment: Inhibition of cytosolic phospholipase A2beta at 0.5 uM; method in brief: as §3
T2 sequence (whole entry): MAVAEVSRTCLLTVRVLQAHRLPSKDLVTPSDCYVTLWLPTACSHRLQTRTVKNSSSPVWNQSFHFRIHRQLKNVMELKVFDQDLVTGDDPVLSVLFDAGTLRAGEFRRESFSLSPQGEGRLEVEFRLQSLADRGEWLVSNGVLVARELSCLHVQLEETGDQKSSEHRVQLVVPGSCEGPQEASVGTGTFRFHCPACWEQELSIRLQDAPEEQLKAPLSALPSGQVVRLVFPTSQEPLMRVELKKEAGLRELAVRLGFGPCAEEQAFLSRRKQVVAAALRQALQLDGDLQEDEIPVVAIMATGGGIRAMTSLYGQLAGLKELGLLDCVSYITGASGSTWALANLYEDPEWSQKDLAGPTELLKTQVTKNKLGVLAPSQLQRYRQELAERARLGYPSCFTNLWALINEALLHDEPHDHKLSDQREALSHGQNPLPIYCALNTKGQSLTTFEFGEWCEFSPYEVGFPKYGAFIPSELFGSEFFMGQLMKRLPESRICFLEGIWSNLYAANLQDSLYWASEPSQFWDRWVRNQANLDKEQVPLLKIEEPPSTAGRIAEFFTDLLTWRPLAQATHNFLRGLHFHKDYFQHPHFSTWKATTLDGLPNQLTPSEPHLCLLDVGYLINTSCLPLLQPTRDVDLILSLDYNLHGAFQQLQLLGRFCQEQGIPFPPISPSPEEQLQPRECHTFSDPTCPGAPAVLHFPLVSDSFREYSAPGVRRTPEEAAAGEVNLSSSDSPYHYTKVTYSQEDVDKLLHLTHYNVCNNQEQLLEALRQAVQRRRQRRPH

Rattus norvegicus [31] = experiment: Reduction in cartilage damage in Freund's adjuvant-induced arthritis Lewis rat model at 25 mg/kg, po for 11 days; assay type: functional, organism-based; design: dose 25 mg/kg; method in brief: as §2
Blood [32] = experiment: Inhibition of PAF production in human whole blood at 0.15 uM; assay type: functional; method in brief: as §1
[33] = biological target: Prostaglandin G/H synthase 2, cyclooxygenase-2 (Homo sapiens) (UniProt P35354); experiment: Inhibition of COX2-dependent PGE2 production in IL1B stimulated human A549 cells at 0.040 uM
MC9 [34] = experiment: Inhibition of PGF2alpha production in mouse MC9 cells; assay type: functional, cell-based
Mus musculus = experiment: Plasma concentration in collagen-induced arthritis mouse model at 100 mg/kg, po twice daily after 12 to 14 hrs; assay type: ADME, organism-based; design: dose 100 mg/kg, route oral; conditions: in vivo
[35] = Plasma clearance in Sprague-Dawley rat at 2 mg/kg, iv; assay type: ADME, organism-based; design: dose 2 mg/kg, route intravenous
Blood [36] = experiment: Inhibition of PAF production in human whole blood at 0.039 uM; assay type: functional; method in brief: as §1
[37] = Ratio of AUC in Sprague-Dawley rat at 25 mg/kg, po to IC50 for TXB2 production in Sprague-Dawley rat whole blood; assay type: functional
Blood [38] = experiment: Inhibition of PGF2alpha production in human whole blood at 0.039 uM; assay type: functional; method in brief: as §1
Blood [39] = experiment: Inhibition of PGE2 production in human whole blood at 0.039 uM; assay type: functional; method in brief: as §1
[40] = test system: Prostaglandin G/H synthase 2, cyclooxygenase-2; experiment: Inhibition of COX2 in microsomes at 100 uM
Blood [41] = experiment: Inhibition of LTB4 production in human whole blood at 0.039 uM; assay type: functional; method in brief: as §1
[42] = test system: Prostaglandin G/H synthase 1, cyclooxygenase-1; experiment: Inhibition of COX1 in microsomes at 100 uM
Rattus norvegicus [43] = experiment: Inhibition of carrageenan-induced paw edema in Sprague-Dawley rat administered 2 hrs before carrageenan challenge at 25 mg/kg, po; assay type: functional
Blood [44] = experiment: Inhibition of TXB2 production in human whole blood at 0.039 uM; assay type: functional; method in brief: as §1
Rattus norvegicus [45] = experiment: Inhibition of PGE2 production in carrageenan-stimulated rat air pouch model at 5 mg/kg, po after 6 hrs; assay type: functional; method in brief: as §4

| SMILES | IC50 [1] [nM] | concentration at 16 h [3] [ng/mL] | concentration at 16 h [4] [ng/mL] | concentration at 16 h [7] [ng/mL] | concentration at 4 h [8] [ng/mL] | Activity (Rattus norvegicus [9]) | concentration at 3 h [10] [ng/mL] | Activity (Ovis aries [11]) [%] | IC50 (MC9 [12]) [nM] | Activity [13] | Activity (Rattus norvegicus [14]) | Activity (Rattus norvegicus [15]) | Activity (Rattus norvegicus [16]) | Activity (Ovis aries [17]) | Activity [18] | IC50 [19] [nM] | ED50 (Rattus norvegicus [20]) [mg/kg] | concentration at 4 h [21] [ng/mL] | concentration at 4 h [22] [ng/mL] | bioavailability [23] [%] | further results |
| --- | --- | --- | --- | --- | --- | --- | --- | --- | --- | --- | --- | --- | --- | --- | --- | --- | --- | --- | --- | --- | --- |
| O=C(O)c1ccc(CCCc2c(CCNS(=O)(=O)Cc3ccc(Cl)c(Cl)c3)n(C(c3ccccc3)c3ccccc3)c3ccc(Cl)cc23)cc1 [EFIPLADIB] | < 10 | 692 | 34 | 166 | 147 | Active | 7200 | 50 | 900 | inactive | Active | Active | Active | Active | inactive | 40 | 35 | 1130 | 3600 | 6 | inhibition at 0.15 µM (Blood [2]): 57%; inhibition at 0.15 µM (Blood [5]): 78%; Activity [6]: inactive; Activity (Rattus norvegicus [24]): Active; inhibition at 0.15 µM (Blood [25]): 64%; ED50 (Rattus norvegicus [26]): 6 mg/kg; IC50 (MC9 [27]): 20 nM; inhibition at 0.15 µM (Blood [28]): 66%; inhibition [29]: > 90%; Activity [30]: inactive; Activity (Rattus norvegicus [31]): Active; inhibition at 0.15 µM (Blood [32]): 50%; inhibition [33]: > 95%; IC50 (MC9 [34]): 20 nM; Cp (Mus musculus): 2315 ng/mL |
| Cc1cccc(C)c1CS(=O)(=O)NCCc1c(CCCc2ccc(C(=O)O)cc2)c2cc(Cl)ccc2n1C(c1ccccc1)c1ccccc1 | < 10 | 110 | 26 | 73 | 69 | Active | 923 | 85 | > 1000 | inactive | Active | Active | Active | Active | inactive | 10 | 8 | 698 | 1140 | 4 | clearance [35]: 3 mL/min/kg; inhibition at 0.039 µM (Blood [36]): 57%; Ratio [37]: 160 h; inhibition at 0.039 µM (Blood [38]): 72%; inhibition at 0.039 µM (Blood [39]): 79%; Activity [40]: inactive; inhibition at 0.039 µM (Blood [41]): 78%; Activity [42]: inactive; inhibition in vivo at 25 mg/kg (Rattus norvegicus [43]): 34%; Activity (Rattus norvegicus [24]): Active; inhibition at 0.039 µM (Blood [44]): 72%; ED50 (Rattus norvegicus [26]): 3.5 mg/kg; IC50 (MC9 [27]): 12 nM; inhibition [29]: > 90%; Activity [30]: inactive; Activity (Rattus norvegicus [31]): Active; IC50 (MC9 [34]): 6 nM; inhibition in vivo at 5 mg/kg (Rattus norvegicus [45]): > 50%; Cp (Mus musculus): 118 ng/mL |
